Test [1] has as its system Mus musculus. As to the kind of experiment: Antinociceptive activity in icv dosed CD1 mouse assessed as reduction in CYM51010-induced nociception pretreated for 5 mins followed by CYM51010 injection measured up to 2 hrs by tail flick assay. The format is functional. (Hot-plate and tail-flick tests time the reaction to a heat stimulus.)
The subject of test [2] is Mus musculus. As to the kind of experiment: Reduction in morphine dependence expression in chronic morphine dependence ICR mouse model assessed as inhibition of naloxone-precipitated GI effects of withdrawal at 1 nmol, […] administered 5 mins prior to naloxone injection measured up to 20 mins. Format: functional, organism-based.
The target in test [3] is Delta-type opioid receptor (Homo sapiens, UniProt P41143). Briefly: Antagonist activity at human DOR expressed in CHO cell membranes assessed as inhibition of CYM51010-induced [35S]-GTPgammaS binding preincubated for 5 mins followed by CYM51010 and [35S]-GTPgammaS addition measured after 80 mins. The format is functional. Conditions: cho. The method in brief: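 Membranes from CHO cells stably expressing human opioid receptor (N-terminal tagged) were preincubated 5 min with antagonist concentration curves, then given 1 µM CYM51010 and 0.1 nM 35S-GTPγS; 30°C, 80 min, GF/B filtration, scintillation counting. Normalized to CYM51010 alone (100%) and vehicle (0%). Fits: 1-site for MOR/DOR (IC50), 2-site for MDOR (IC50HIGH). N = 3-4, duplicate, mean ± SEM.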
Sequence of Delta-type opioid receptor (P41143 whole entry): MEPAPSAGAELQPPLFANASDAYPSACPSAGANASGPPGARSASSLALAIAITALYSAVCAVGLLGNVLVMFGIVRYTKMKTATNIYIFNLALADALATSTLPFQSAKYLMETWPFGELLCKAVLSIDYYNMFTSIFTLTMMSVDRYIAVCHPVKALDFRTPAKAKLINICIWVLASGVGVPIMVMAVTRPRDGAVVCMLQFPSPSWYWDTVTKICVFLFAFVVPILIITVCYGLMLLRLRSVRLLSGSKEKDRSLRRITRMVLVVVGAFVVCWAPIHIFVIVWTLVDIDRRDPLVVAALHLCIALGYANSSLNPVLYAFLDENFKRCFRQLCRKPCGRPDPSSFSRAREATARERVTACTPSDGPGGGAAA

The target of test [4] is Kappa-type opioid receptor (Homo sapiens) (UniProt P41145). As to the kind of experiment: Antagonist activity at human KOR expressed in CHO cell membranes assessed as inhibition of U50488-induced [35S]-GTPgammaS binding preincubated for 5 mins followed by U50488 and [35S]-GTPgammaS addition measured after 80 mins. Format: functional. The method in brief:
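KOR-CHO membranes (human receptor, N-terminal tag), antagonist concentration curve preincubated 5 min, then 1 µM U50,488 plus 0.1 nM 35S-GTPγS added. Incubated 30°C, 80 min; filtration and scintillation counting. Vehicle 0.1% DMSO in assay buffer with 0.1% BSA. Normalized to agonist alone (100%) and vehicle (0%). One-site curve fit; N = 3 independent experiments in duplicate.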
For orientation: GTPγS resists hydrolysis and so accumulates on activated G proteins.

For test [5], the target named is Opioid receptors; mu & delta (Homo sapiens, UniProt P41143+P35372). Briefly: Antagonist activity at human MOR expressed in CHO cell membranes mixed with human DOR expressed in CHO cell membranes assessed as inhibition of CYM51010-induced [35S]-GTPgammaS binding preincubated for 5 mins followed by CYM51010 and [35S]-GTPgammaS addition measured after 80 mins. Format: functional. The method in brief:
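MOR-CHO and DOR-CHO membranes mixed at the molar ratio from MDOR-CHO saturation binding (Bmax 7.9 pmol/mg DOR, 1.1 pmol/mg MOR). Antagonist curve preincubated 5 min, then 1 µM CYM51010 and 0.1 nM 35S-GTPγS. Incubated 30°C, 80 min, then filtered and counted. Normalized to CYM51010 alone and vehicle. N = 3 independent experiments in duplicate.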

pIC50: −log10 of the molar value. The source made the active and inactive calls. The rule behind the calls is not given here. Where only a bound is given, the exact number is not on record here.

As a reminder, the pIC50 is the IC50 on a negative log10 scale, so that one unit is a factor of ten.

Sequence of Opioid receptors; mu & delta (P35372 whole entry, looked up): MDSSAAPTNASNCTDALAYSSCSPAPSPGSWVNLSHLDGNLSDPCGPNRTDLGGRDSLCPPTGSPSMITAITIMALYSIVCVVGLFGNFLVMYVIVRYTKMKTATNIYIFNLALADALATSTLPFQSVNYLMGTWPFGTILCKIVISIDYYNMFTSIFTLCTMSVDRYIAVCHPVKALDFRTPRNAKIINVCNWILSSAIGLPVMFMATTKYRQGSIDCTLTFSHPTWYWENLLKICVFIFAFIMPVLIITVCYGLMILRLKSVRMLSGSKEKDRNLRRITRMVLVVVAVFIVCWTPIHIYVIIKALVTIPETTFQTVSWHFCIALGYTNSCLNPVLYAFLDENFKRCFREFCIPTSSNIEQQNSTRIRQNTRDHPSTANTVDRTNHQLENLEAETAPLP
Sequence of Opioid receptors; mu & delta (P41143 whole entry, looked up): as the sequence (P41143 whole entry) above
Sequence of Kappa-type opioid receptor (Homo sapiens) (P41145 whole entry): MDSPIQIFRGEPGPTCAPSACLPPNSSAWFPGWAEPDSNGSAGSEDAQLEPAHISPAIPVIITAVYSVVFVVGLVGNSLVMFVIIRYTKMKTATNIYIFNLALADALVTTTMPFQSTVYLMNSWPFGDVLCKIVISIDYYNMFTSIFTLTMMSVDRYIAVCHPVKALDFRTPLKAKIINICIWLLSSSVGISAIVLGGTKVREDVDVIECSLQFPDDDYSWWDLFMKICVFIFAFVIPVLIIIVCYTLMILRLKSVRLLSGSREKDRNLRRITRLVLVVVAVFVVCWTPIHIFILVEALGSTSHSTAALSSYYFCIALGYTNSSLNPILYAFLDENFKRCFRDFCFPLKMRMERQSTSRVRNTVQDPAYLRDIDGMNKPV

With `N[C@@H](Cc1ccc(O)cc1)C(=O)N1Cc2ccccc2C[C@@H]1C(=O)NCC(=O)NCCCCC(=O)N[C@H](CCCCNC(=O)CCCCNC(=O)CNC(=O)[C@@H](Cc1cccc2ccccc12)NC(=O)[C@H](Cc1ccccc1)NC(=O)[C@@H]1CCCN1C(=O)[C@@H](N)Cc1ccc(O)cc1)C(=O)O`, in test [1], the A50 turned out to be 2.04 nmol and the Activity result was “Dose-dependent effect”. Moreover, in test [2], the result was Active. For the same molecule, the pIC50 in test [3] was 7.12. For the same molecule, in test [4], the inhibition result was “inactive”. For the same molecule, in test [5], the IC50H turned out to be 89 nM and the IC50L is greater than 1000 nM.

The values above are taken from ChEMBL document CHEMBL4138315, “Synthesis and Evaluation of a Novel Bivalent Selective Antagonist for the Mu-Delta Opioid Receptor Heterodimer that Reduces Morphine Withdrawal in Mice” (J Med Chem, 2018).
